Laboratory results as given in ChEMBL document CHEMBL3244231, “Synthesis and identification of the major metabolites of prazosin formed in dog and rat” (J Med Chem, 1977).

What was measured:
Canis familiaris [1] = test: Antihypertensive activity in anesthetized normotensive mongrel dog assessed as maximum decrease in blood pressure at 1 mg/kg, iv administered at 30 mins intervals; type: functional, Canis lupus familiaris
Summary of the method: (§1)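 Anesthetized normotensive mongrel dogs each received escalating iv doses of 0.1, 0.4 and 1.0 mg/kg at 30-min intervals. After each interval, the maximum fall in blood pressure (mm) was read against control. Doses refer to the amine salts and are uncorrected; one agent was given as free base. At least two dogs were used per compound, and ranges are reported.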

Canis familiaris [2] = test: Antihypertensive activity in anesthetized normotensive mongrel dog assessed as maximum decrease in blood pressure at 0.4 mg/kg, iv administered at 30 mins intervals; type: functional, Canis lupus familiaris; summary of the method: as §1
Canis familiaris [3] = test: Antihypertensive activity in anesthetized normotensive mongrel dog assessed as maximum decrease in blood pressure at 0.1 mg/kg, iv administered at 30 mins intervals; type: functional, Canis lupus familiaris; summary of the method: as §1
[4] = Drug metabolism in rat assessed as parent compound level in urine; type: ADME; conditions: read-out: Drug excretion
[5] = Drug metabolism in dog assessed as parent compound level in urine; type: ADME, Canis lupus familiaris; conditions: read-out: Drug excretion
[6] = Drug metabolism in dog assessed as parent compound level in bile; type: ADME, Canis lupus familiaris; conditions: read-out: Drug excretion
[7] = Drug metabolism in rat assessed as parent compound level in bile; type: ADME; conditions: read-out: Drug excretion

| dose excreted [4] | dose excreted [5] | dose excreted [6] | dose excreted [7] | Structure (SMILES) | Activity (Canis familiaris [1]) | Activity (Canis familiaris [2]) | Activity (Canis familiaris [3]) |
| --- | --- | --- | --- | --- | --- | --- | --- |
| – | – | – | – | COc1cc2nc(N3CCN(C(=O)c4ccco4)CC3)nc(N)c2cc1O.O=S(=O)(O)O | 15 mmHg | 10 mmHg | – |
| – | – | – | – | COc1cc2c(N)nc(N3CCN(C(=O)c4ccco4)CC3)nc2cc1O.O=S(=O)(O)O | 18 mmHg | 12 mmHg | – |
| – | – | – | – | COc1cc2nc(N)nc(N)c2cc1OC | 23 mmHg | 3 mmHg | 0 mmHg |
| 6% | 6% | 6% | 6% | COc1cc2nc(N3CCN(C(=O)c4ccco4)CC3)nc(N)c2cc1OC.Cl [PRAZOSIN HYDROCHLORIDE] | 55 mmHg | 45 mmHg | 20 mmHg |
